pIC50: −log10 of the molar value.
Experiments:
Mus musculus = species on record: Mus musculus; assay: Cytotoxicity against mouse BV2 cells assessed as reduction in cell viability after 24 hrs by MTT assay; format: toxicity, cell-based; conditions: bv-2, 24 h
In short: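 BV2 microglia kept in DMEM with 10% FBS, penicillin 100 IU/mL and streptomycin, at 37.8 °C under 5% CO2. Cells were incubated 24 h in 96-well plates. Medium was then replaced with MTT 0.2 mg/mL for 3 h at 37.8 °C, and formazan was dissolved in DMSO. Absorbance read at 540 nm; viability given as percent of control.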

BV-2 = assay: Inhibition of LPS-induced NO production in mouse BV2 cells preincubated for 1 hr followed by LPS addition measured after 24 hrs by Griess assay; format: functional, cell-based
In short: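 BV2 cells seeded at 4 × 10^4 cells/well. Compounds were dissolved in DMSO, final DMSO under 0.1%. Pretreatment lasted 1 h, then LPS 500 ng/mL was added and cells incubated 24 h. Nitrite in the medium was measured by Griess assay. IC50 given as mean ± SD of three experiments; ω-nitro-L-arginine methyl ester served as positive control.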

| pIC50 (BV-2) | SMILES | Activity (Mus musculus) |
| --- | --- | --- |
| 4.26 | COc1c(C)c(O)c(Cc2c(O)cc(O)c3c2O[C@H](c2ccc(O)c(O)c2)[C@@H](O)C3)c(O)c1C(=O)C(C)C | Non-Toxic |
| 4.28 to 4.36 | CCCC(=O)c1c(O)c(Cc2c(O)cc(O)c3c2O[C@H](c2ccc(O)c(O)c2)[C@@H](O)[C@@H]3c2c(O)cc(O)c3c2O[C@H](c2ccc(O)c(O)c2)[C@H](O)C3)c(O)c(C)c1OC | Non-Toxic |
| 4.36 to 4.42 | CCCC(=O)c1c(O)c(Cc2c(O)cc(O)c3c2O[C@H](c2ccc(O)c(O)c2)[C@@H](O)C3)c(O)c(C)c1OC | Non-Toxic |
| 4.42 | COc1c(C)c(O)c(Cc2c(O)cc(O)c3c2O[C@H](c2ccc(O)c(O)c2)[C@@H](O)[C@@H]3c2c(O)cc(O)c3c2O[C@H](c2ccc(O)c(O)c2)[C@H](O)C3)c(O)c1C(=O)C(C)C | Non-Toxic |
| 4.22 | CCC(C)C(=O)c1c(O)c(Cc2c(O)cc(O)c3c2O[C@H](c2ccc(O)c(O)c2)[C@@H](O)C3)c(O)c(C)c1OC (stereo partly specified) | Non-Toxic |

| SMILES | pIC50 (BV-2) | Activity (Mus musculus) |
| --- | --- | --- |
| COC(=O)[C@@H](N)CCCNC(=N)N[N+](=O)[O-] [L-NAME] | 4.61 |  |
